Source: ChEMBL document CHEMBL3259808, “Optimization of antitrypanosomatid agents: identification of nonmutagenic drug candidates with in vivo activity” (J Med Chem, 2014)

What was measured:
[1] = test system: Trypanosoma cruzi; experiment: Antitrypanosomal activity against Trypanosoma cruzi Tulahuen 2 epimastigotes assessed as growth inhibition after 5 days; type: functional, organism-based
How it was run: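 Epimastigotes were grown axenically at 28 °C in BHI-tryptose with 5% FBS and seeded from a 5–7 day culture at 1 × 10⁶ cells/mL. Drug from a DMSO stock was added (final DMSO ≤0.4%; the control contained 0.4% DMSO). Duplicates were run. A600 was read at day 5, and % inhibition was calculated relative to day-0 and control readings. IC50 = concentration that halves the absorbance ratio.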

[2] = Selectivity index, ratio of IC50 for human RBC to IC50 for Trypanosoma cruzi Sylvio X-10 amastigotes
How it was run: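 Hemolysis: washed human erythrocytes (2% w/v in PBS) incubated 24 h at 37 °C with compound at final 50, 100 and 200 μM. Ten replicates per concentration. Hemoglobin release read at 405 nm against water lysis as 100%; amphotericin B 1.5 μM was the positive control. SI = IC50 red cells / parasite IC50 (Sylvio X-10 amastigotes or Tulahuen 2 epimastigotes).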

[3] = test system: Trypanosoma cruzi; experiment: Antitrypanosomal activity against Trypanosoma cruzi Sylvio X-10 amastigotes infected in African green monkey Vero cells assessed as eradication of amastigotes after 5 days by Giemsa staining-based assay; type: functional, organism-based; settings: Sylvio X-10, Vero, 120 h
How it was run: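 VERO cells in RPMI 1640 with 10% hiFCS were allowed to adhere for 24 h at 37 °C in 5% CO₂, then infected with tissue-derived trypomastigotes at 10:1. Free parasites were washed off after 24 h, and cultures were treated at five compound doses (text gives 72 h / 5 days). Cultures were methanol-fixed and Giemsa-stained, and infected cells were counted among 300. Quadruplicates were run in three independent experiments. IC50/IC90 were obtained by sigmoidal regression.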

[4] = test system: Trypanosoma cruzi; experiment: Antitrypanosomal activity against Trypanosoma cruzi Sylvio X-10 amastigotes infected in African green monkey Vero cells assessed as eradication of amastigotes after 72 hrs by Giemsa staining-based assay; settings: Sylvio X-10, Vero
[5] = Selectivity index, ratio of IC50 for African green monkey Vero cells to IC50 for Trypanosoma cruzi Sylvio X-10 amastigotes; type: toxicity, cell-based; settings: read-out: Ratio IC50
How it was run: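 VERO cytotoxicity: cells exposed 48 h at 37 °C, 5% CO2 to serial dilutions from a maximum of 2000 μM (DMSO stocks; DMSO <0.1% control); growth inhibition read by MTT at 570 nm. Amastigote IC50: Sylvio X-10-infected VERO cells, five doses, infected cells counted among 300 (Giemsa), quadruplicate, three experiments, sigmoidal fit. SI = IC50 VERO / IC50 amastigote.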

[6] = Stability of the compound in aqueous solution assessed as compound remaining at 1 mM at pH 6 after 1 hr by TLC analysis; type: physicochemical; settings: buffer, pH 6, 1 h, 1000 µM
How it was run: (§1)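 DMSO stocks diluted to final 1 mM in KCl·HCl pH 1.0, citrate pH 6.0, Tris·HCl pH 7.4 or borax·HCl pH 9.0 buffer. Incubated 1 h at 37 °C, then ethyl acetate extracts checked by TLC for decomposition products.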

[7] = Stability of the compound in aqueous solution assessed as compound remaining at 1 mM at pH 9 after 1 hr by TLC analysis; type: physicochemical; settings: buffer, pH 9, 1 h, 1000 µM; how it was run: as §1
[8] = Stability of the compound in aqueous solution assessed as compound remaining at 1 mM at pH 7.4 after 1 hr by TLC analysis; type: physicochemical; settings: buffer, pH 7.4, 1 h, 1000 µM; how it was run: as §1
[9] = test system: Salmonella typhimurium; experiment: Mutagenic activity in Salmonella typhimurium TA98 at 5 to 400 ug/plate by Ames test in presence of mouse liver S9 fraction; type: toxicity, organism-based; settings: salmonella enterica subsp. enterica serovar typhimurium
How it was run: (§2)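 Ames plate-incorporation assay with S. typhimurium TA98 in Vogel-Bonner E minimal glucose agar. Toxicity toward the bacteria was checked first. DMSO solutions were run in triplicate at five consecutive third-dilutions, starting at the highest non-toxic dose. Positive controls were 4-nitro-o-phenylenediamine (20.0 μg/plate) and 2-aminofluorene (10.0 μg/plate); DMSO was the negative control. Revertants were counted manually. A compound was called mutagenic when revertants were at least twice the negative control at two or more consecutive doses.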

[10] = test system: Salmonella typhimurium; experiment: Mutagenic activity in Salmonella typhimurium TA98 at 5 to 400 ug/plate by Ames test; type: toxicity, organism-based; settings: salmonella enterica subsp. enterica serovar typhimurium; how it was run: as §2
[11] = Trypanosoma cruzi, Tulahuen 2, 120 h

## C=CCN(C(C)=O)C1=NNC(c2cccs2)S1 (configuration not stated)
[1]; [11]
  IC50: > 25 µM

## C[C@@H]1[C@H](O)[C@@H](C)/C=C/C=C/C=C/C=C/C=C/C=C/C=C/[C@H](O[C@@H]2O[C@H](C)[C@@H](O)[C@H](N)[C@@H]2O)C[C@@H]2O[C@](O)(C[C@@H](O)C[C@@H](O)[C@H](O)CC[C@@H](O)C[C@@H](O)CC(=O)O[C@H]1C)C[C@H](O)[C@H]2C(=O)O [AMPHOTERICIN B]
[2]
  Ratio IC50: 10
[3]
  IC50: 1.1 µM

## C=CCn1c(-c2ccccc2)cs/c1=N\N=C\c1ccco1
[1]; [11]
  IC50: > 25 µM

## O=C1CS/C(=N\N=C\c2ccc([N+](=O)[O-])s2)N1c1ccccc1 (stereo in doubt; 10)
[4]
  IC90: > 25 µM
[1]; [11]
  IC50: 13 µM
[3]
  IC50: > 25 µM

## C=CCNC(=S)N/N=C/c1ccsc1
[1]; [11]
  IC50: > 25 µM

## C=CCN1C(=O)CS\C1=N/N=C/C=C/c1ccco1
[1]; [11]
  IC50: > 25 µM

## Cc1cs/c(=N\N=C\c2cccs2)n1-c1ccccc1
[1]; [11]
  IC50: > 25 µM

## C=CCn1c(-c2ccccc2)cs/c1=N\N=C\c1ccc(S(=O)(=O)O)o1
[1]; [11]
  IC50: > 25 µM

## S=C(N/N=C/c1ccccc1)Nc1ccccc1
[1]; [11]
  IC50: 19 µM

## O=C1CS\C(=N/N=C\C=C\C=C\c2cccs2)N1c1ccccc1
[1]; [11]
  IC50: > 25 µM

## C=CCNC(=S)N/N=C/c1ccc2ccccc2c1
[1]; [11]
  IC50: 5.4 µM

## CC(=O)N(C1=NN(C(C)=O)C(c2cccs2)S1)c1ccccc1 (configuration not stated)
[1]; [11]
  IC50: > 25 µM

## C=CCNC(=S)N/N=C/c1cc2ccccc2o1
[1]; [11]
  IC50: > 25 µM

## C=CCN(C(C)=O)C1=NNC(c2ccc([N+](=O)[O-])s2)S1 (configuration not stated)
[1]; [11]
  IC50: > 25 µM

## C=CCNC(=S)N/N=C/c1cncc(Br)c1
[1]; [11]
  IC50: > 25 µM

## C=CCn1c(-c2ccc(Cl)cc2)cs/c1=N\N=C\c1ccsc1
[1]; [11]
  IC50: 14.6 µM

## C=CCn1c(-c2ccccc2)cs/c1=N\N=C\c1ccc([N+](=O)[O-])s1
[5]
  selectivity ratio: 5
[1]; [11]
  IC50: 6 µM
[3]
  IC50: 25 µM

## C(=C\c1ccco1)/C=N/N=c1/scc(-c2ccccc2)n1-c1ccccc1
[1]; [11]
  IC50: 5 µM

## C=CCn1c(C)cs/c1=N\N=C\c1cccs1
[6]
  Stability: Unstable
[7]
  Stability: Unstable
[4]
  IC90: > 25 µM
[8]
  Stability: Unstable
[1]; [11]
  IC50: > 25 µM
[3]
  IC50: > 25 µM

## C(=N\N=c1/scc(-c2ccccc2)n1-c1ccccc1)/c1ccccc1
[1]; [11]
  IC50: > 25 µM

## C=CCn1c(C)cs/c1=N\N=C\c1ccco1
[1]; [11]
  IC50: > 25 µM

## C=CCn1c(-c2ccc([N+](=O)[O-])cc2)cs\c1=N/N=C/C=C/c1cccs1
[1]; [11]
  IC50: > 25 µM

## C=CCN1C(=O)CS/C1=N/N=C\c1ccc(Cl)cc1
[1]; [11]
  IC50: > 25 µM

## N/C(S)=N/N=C/c1ccc([N+](=O)[O-])s1
[1]; [11]
  IC50: 25 µM

## O=C1CS/C(=N\N=C\c2ccc([N+](=O)[O-])s2)N1
[1]; [11]
  IC50: > 25 µM

## C=CCn1c(C)cs\c1=N/N=C/C=C/c1ccccc1
[1]; [11]
  IC50: > 25 µM

## Br.C=CCn1c(-c2ccc([N+](=O)[O-])cc2)cs\c1=N/N=C/C=C/c1ccco1
[9]
  Activity: Toxic
[10]
  Activity: Toxic
[1]; [11]
  IC50: > 25 µM

## C=CCNC(=S)N/N=C/C=C/c1cccs1
[9]
  Activity: Non-toxic
[10]
  Activity: Non-toxic
[1]; [11]
  IC50: > 25 µM

## C=CCn1c(-c2ccc(OC)cc2)cs\c1=N/N=C/C=C/c1cccs1
[1]; [11]
  IC50: > 25 µM

## C=CCNC(=S)N/N=C/C=C/c1ccccc1
[1]; [11]
  IC50: 6.6 µM

## C=CCn1c(-c2ccc(Br)cc2)cs\c1=N/N=C/C=C/c1cccs1
[1]; [11]
  IC50: > 25 µM

## C=CCn1c(-c2ccccc2)cs\c1=N/N=C/C=C/c1cccs1
[1]; [11]
  IC50: > 25 µM

## C=CCn1c(-c2ccc(Cl)cc2)cs/c1=N/N=C/c1cccs1
[1]; [11]
  IC50: > 25 µM
[3]
  IC50: 8 µM

## C=CCNC(=S)N/N=C/c1ccc(SC)cc1
[1]; [11]
  IC50: 10 µM

## C=CCn1c(-c2ccc(Cl)cc2)cs/c1=N/N=C/c1ccc([N+](=O)[O-])s1
[4]
  IC90: > 25 µM
[1]; [11]
  IC50: 14 µM
[3]
  IC50: > 25 µM

## S=C(N/N=C/C=C/c1ccco1)Nc1ccccc1
[1]; [11]
  IC50: 11 µM

## C=CCn1c(-c2ccc3ccccc3c2)cs\c1=N/N=C/C=C/c1cccs1
[1]; [11]
  IC50: > 25 µM

## C=CCN1C(=O)CS/C1=N\N=C\c1ccc([N+](=O)[O-])s1
[4]
  IC90: > 25 µM
[1]; [11]
  IC50: > 25 µM
[3]
  IC50: > 25 µM

## C=CCn1c(-c2ccccc2)cs\c1=N/N=C/C=C/c1ccccc1
[1]; [11]
  IC50: > 25 µM

## C=CCNC(=S)N/N=C/c1ccnc2ccccc12
[1]; [11]
  IC50: 17 µM

## C=CCn1c(-c2ccccc2)cs/c1=N/N=C/c1cccs1
[1]; [11]
  IC50: > 25 µM

## C=CCn1c(-c2ccc(Cl)cc2)cs\c1=N/N=C/C=C/c1cccs1
[1]; [11]
  IC50: > 25 µM

## C=CCNC(=S)N/N=C/c1ccc2c(c1)OCO2
[1]; [11]
  IC50: > 25 µM

## C=CCn1c(C)cs/c1=N\N=C\c1ccc(S(=O)(=O)O)o1
[1]; [11]
  IC50: > 25 µM

## Cc1cs/c(=N/N=C/C=C/c2ccco2)n1-c1ccccc1
[1]; [11]
  IC50: 25 µM

## C=CCNC(=S)N/N=C/c1ccc(Cl)cc1
[1]; [11]
  IC50: 11 µM

## C=CCn1c(-c2ccc(OC)cc2)cs/c1=N/N=C/c1ccc([N+](=O)[O-])s1
[4]
  IC90: > 25 µM
[1]; [11]
  IC50: 8 µM
[3]
  IC50: > 25 µM

## C=CCn1c(-c2ccc(Cl)cc2)cs\c1=N/N=C/C=C/c1ccc([N+](=O)[O-])s1
[4]
  IC90: 25.4 µM
[1]; [11]
  IC50: 10 µM
[3]
  IC50: 16.9 µM

## S=C(N/N=C/C=C/C=C/c1cccs1)Nc1ccccc1
[4]
  IC90: > 25 µM
[1]; [11]
  IC50: 1.7 µM
[3]
  IC50: > 25 µM

## O=[N+]([O-])c1ccc(/C=N/NC(=S)Nc2ccccc2)s1
[5]
  selectivity ratio: 20
[1]; [11]
  IC50: 4 µM
[3]
  IC50: 4.1 µM

## O=C1CS\C(=N/N=C/C=C/c2ccco2)N1c1ccccc1
[1]; [11]
  IC50: > 25 µM

## C=CCn1c(-c2ccc(Cl)cc2)cs/c1=N\N=C\c1ccc(Cl)cc1
[1]; [11]
  IC50: > 25 µM

## C=CCNC(=S)N/N=C/c1ccc(O)cc1
[1]; [11]
  IC50: > 25 µM

## O=[N+]([O-])c1ccc(/C=N/N=c2\scc(-c3ccccc3)n2-c2ccccc2)s1
[1]; [11]
  IC50: > 25 µM

## C=CCN1C(=O)CS/C1=N\N=C\c1cccs1
[1]; [11]
  IC50: > 25 µM

## C=CCn1c(-c2ccccc2)cs/c1=N/N=C/c1ccc([N+](=O)[O-])s1
[1]; [11]
  IC50: 20 µM

## C=CCn1c(-c2ccc(Cl)cc2)cs/c1=N\N=C\c1ccc2c(c1)[n+]([O-])c(C)c(C)[n+]2[O-]
[1]; [11]
  IC50: 15 µM

## C=CCN1C(=O)CS\C1=N/N=C\C=C\C=C\c1cccs1
[1]; [11]
  IC50: > 25 µM

## O=C1CS/C(=N\N=C\c2ccc([N+](=O)[O-])s2)N1c1ccccc1 (stereo in doubt; 13)
[1]
  IC50: > 25 µM

## C=CCN(C(C)=O)C1=NN(C(C)=O)C(/C=C/c2ccco2)S1 (configuration not stated)
[1]; [11]
  IC50: > 25 µM
